# An excerpt weighted towards active compounds, which were near 4.1% of everything screened.
# KCNQ1 pot: potentiates or activates the human KCNQ1 potassium channel | AID 2648 | CHO-K1 KCNQ1, thallium flux FluxOR fluorescence; hits give high values | P51787 | B-score at 10 µM | hit rate 0.35% among 310,000;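 active = fluorescence ratio B-score, a plate-corrected score, at least three library SD, with initial intensity B-score within 5 SD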
#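 Assay system: CHO-K1 cells stably expressing KCNQ1; Medium: assay buffer with matched DMSO; Also added: K+/Tl+ depolarizing stimulus; Dosing: single dose; Timing: dye 90 min, compound 20 min, room temperature; Measured by: kinetic FluxOR thallium fluorescence, 10-s 1-Hz baseline, 110-s post-stimulus read; Read-out: peak-minus-minimum fluorescence over initial fluorescence, negative-control normalized, B-scored.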
# KCNK3 inh: human KCNK3 channel inhibition, primary screen; O14649; CHO-KCNK3 thallium flux, FluxOR fluorescence; hits give low values; B-score at 10 µM; hit rate 0.84% among 340,000;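 active = B-score under library mean minus 4 SD, starting fluorescence ratio at most library mean plus 5 SD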;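 note: more negative B-score means stronger inhibition of thallium flux through KCNK3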
# KCNQ1 inh: inhibitors of human KCNQ1 potassium channel; P51787; CHO-K1 KCNQ1, FluxOR thallium flux fluorescence; hits give high values; B-score at 10 µM; hit rate 1.3% among 310,000; AID 2642;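 active = compounds whose thallium flux B-score, printed positive for inhibition, exceeds three library SD while starting fluorescence stays within three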;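 note: channel opened by potassium depolarization with thallium stimulus after 20 min compound exposure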
# KCNK9 inh: inhibitors of human KCNK9 two-pore domain potassium channel. B-score at 10 µM. HEK293 KCNK9, FluxOR thallium flux fluorescence; hits give low values. AID 488922. Q9NPC2. hit rate 1.2% among 310,000;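 active = ratio B-score over 3 SD below the library mean, with starting fluorescence within 5 SD of its mean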;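 note: negative B-score means less thallium flux so channel inhibition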
# hERG rescue: shields human hERG channel from block by proarrhythmic agents. Q12809. CHO-hERG, FluxOR thallium flux, dofetilide IC70 present. activation (rescue from dofetilide block), less the hit threshold, % at 10 µM. hit rate 0.51% among 310,000. AID 1511;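 active = activation above the mean of controls blocked by dofetilide plus 5 SD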;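 note: thallium influx through hERG after potassium depolarization seen as dye fluorescence rise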
# Target sequence (Q12809 whole entry, looked up): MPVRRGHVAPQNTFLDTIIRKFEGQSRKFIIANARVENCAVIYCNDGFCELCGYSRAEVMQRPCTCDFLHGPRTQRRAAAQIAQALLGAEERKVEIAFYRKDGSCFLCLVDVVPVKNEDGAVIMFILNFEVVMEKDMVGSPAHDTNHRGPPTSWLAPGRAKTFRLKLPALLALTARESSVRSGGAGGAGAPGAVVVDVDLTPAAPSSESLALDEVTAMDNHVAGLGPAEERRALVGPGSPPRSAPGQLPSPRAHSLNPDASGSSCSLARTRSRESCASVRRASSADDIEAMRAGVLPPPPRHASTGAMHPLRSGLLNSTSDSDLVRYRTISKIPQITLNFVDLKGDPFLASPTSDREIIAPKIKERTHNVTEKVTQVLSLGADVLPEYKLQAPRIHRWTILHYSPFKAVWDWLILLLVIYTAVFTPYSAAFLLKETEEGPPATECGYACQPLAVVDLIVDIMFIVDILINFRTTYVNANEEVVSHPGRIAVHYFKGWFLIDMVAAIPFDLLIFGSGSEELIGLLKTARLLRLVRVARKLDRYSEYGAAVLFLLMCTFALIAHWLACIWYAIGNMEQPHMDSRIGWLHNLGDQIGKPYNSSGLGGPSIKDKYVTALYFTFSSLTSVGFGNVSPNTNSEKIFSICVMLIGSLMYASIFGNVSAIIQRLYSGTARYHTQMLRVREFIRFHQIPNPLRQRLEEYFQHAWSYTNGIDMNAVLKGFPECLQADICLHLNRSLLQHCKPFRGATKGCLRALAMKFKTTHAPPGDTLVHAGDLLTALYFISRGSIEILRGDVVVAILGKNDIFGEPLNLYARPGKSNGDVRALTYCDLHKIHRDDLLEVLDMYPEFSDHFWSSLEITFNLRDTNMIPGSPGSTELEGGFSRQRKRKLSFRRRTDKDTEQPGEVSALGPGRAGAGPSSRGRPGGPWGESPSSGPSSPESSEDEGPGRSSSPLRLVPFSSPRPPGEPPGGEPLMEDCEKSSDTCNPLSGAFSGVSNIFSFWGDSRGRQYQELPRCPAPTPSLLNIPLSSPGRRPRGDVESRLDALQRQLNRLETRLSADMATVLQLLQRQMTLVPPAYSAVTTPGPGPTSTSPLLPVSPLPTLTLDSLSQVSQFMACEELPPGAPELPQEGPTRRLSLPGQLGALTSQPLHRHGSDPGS
# KCC2 mod: modulators of human KCC2 chloride dependent transport | Q9H2X9 | B-score of Tl+ flux slope (higher = more flux/activation; lower = inhibition) at 10 µM | KCC2 cells, thallium flux FluoZin-2 fluorescence | hit rate 2.2% among 190,000;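 active = thallium flux slope and its plate-corrected score both differing from the plate sample mean at a set confidence after two filtering rounds, in either direction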;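 note: slope of fluorescence scaled to starting intensity during 10 to 20 s after thallium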
# KCNK9 block conf: confirmation of human KCNK9 potassium channel inhibitors | shares compounds with KCNK9 inh | HEK293 KCNK9 cells, FluxOR thallium flux fluorescence | inhibition, % at 10 µM | hit rate 43% among 4,900;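 active = thallium signal inhibited by more than 5 SD of the compound-free buffer control wells, on both duplicate plates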;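 note: 0% = assay buffer control wells without compound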
# Kir21 sel: mouse Kir2.1 off-target activity of KCNK9 modulators. Kir2.1 cells, FluxOR thallium flux fluorescence. hit rate 4% among 4,900. AID 492993. inhibition, % at 10 µM. shares compounds with KCNK9 inh;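 active = thallium signal drop more than 5 SD beyond the mean of the no-compound control wells, seen in both duplicate plates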;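 note: signal is fluorescence rise after thallium addition divided by baseline fluorescence; plate controls were assay buffer only for no effect and full block by chlorpromazine control for full effect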
# HEK293 Tl ctr: second check of KCNK9 modulator effects in non-induced HEK293 cells | hit rate 40% among 4,900 | shares compounds with KCNK9 inh | FluxOR thallium flux | inhibition, % at 10 µM;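 active = thallium signal drop beyond 5 SD of the untreated control mean, on both duplicate plates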;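 note: plate controls were buffer only IC0 wells for no effect and SID17386958 at its maximal inhibitory level for full effect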
# Active calls of the source: *; i = inactive; . = no result given.
SMILES,KCNQ1 pot,KCNK3 inh,KCNQ1 inh,KCNK9 inh,hERG rescue,KCC2 mod,KCNK9 block conf,Kir21 sel,HEK293 Tl ctr
COc1cc(OC)c(CN2CCC(Cc3ccccc3)CC2)cc1Br,i,i,i,i,0,.,i,i,i
CC(C)NC(=S)N=Nc1c(O)[nH]c2ccc([N+](=O)[O-])cc12,i,i,i,i,-6,2,.,.,.
CSCCC(NS(=O)(=O)c1ccc(C)cc1)C(=O)N1CCN(C(c2ccccc2)c2ccccc2)CC1 (configuration not stated),i,i,i,-9.4*,-14,.,35%*,i,32%*
Cc1c(C(=O)O)cccc1-c1ccc(/C=N/Nc2ccc(Br)cc2)o1,i,i,i,i,-12,-1.3,i,i,i
O=C(CSc1nc2ccccc2c(=O)n1CCCN1CCOCC1)Nc1ccccc1OC(F)F,.,i,.,.,.,.,.,.,.
C=C(C(=O)c1ccccc1)C(c1ccccc1)C(C)C(=O)c1ccccc1 (configuration not stated),i,i,i,-12*,-8,-1.2,73%*,i,44%*
N#C/C(N=Nc1ccccc1O)=N\Nc1ccccc1O,i,i,6*,-8.7*,-37,.,30%*,30%*,i
Cc1cc(N2CCC(C)CC2)c(F)cc1[N+](=O)[O-],i,i,i,i,-7,.,.,.,.
CCOC(=O)C1=C(C)NC(SCC(=O)O)=C(C#N)C1c1ccco1 (configuration not stated),i,i,i,i,-7,-1.1,.,.,.
CCCOc1ccc(CNC(=O)c2ccc3nc(N4CCOCC4)sc3c2)cc1,i,i,i,i,-8,.,.,.,.
Cc1cccc(NC(=O)c2ccc(COc3ccc(Cl)cc3Cl)o2)n1,i,i,i,i,-4,.,i,i,i
C=C(C)Cn1c(C)cc(C)c(S(=O)(=O)c2cccc(C)c2)c1=O,i,i,i,-8.4*,-14,-0.25,54%*,44%*,44%*
Fc1cccc(Cl)c1CSc1ccc(-c2cccnc2)nn1,i,i,i,-11*,-8,-1,33%*,i,i
CCOC(=O)c1cc2c(ccn2C)n1CC(=O)N1CCCC(C)C1 (configuration not stated),i,i,i,i,-4,-1,.,.,.
Cc1cccc(C)c1NC(=O)CN(C)C(=O)Cc1cccc(C(F)(F)F)c1,i,i,i,i,-11,.,.,.,.
CC(C)(C)c1ccc(/C=N/NC(=S)NC2CCCCC2)cc1,i,i,i,i,-7,1.4,i,i,i
C=CCn1c(N)c(C(=O)NCc2ccco2)sc1=S,i,i,i,i,-10,1.6,.,.,.
CCOc1ccc(N(C)S(=O)(=O)c2cc(-c3cc(C)no3)ccc2C(C)C)cc1,i,i,i,-9.5*,-19,.,52%*,i,42%*
Cc1cccc(-c2noc(CN(C(=O)c3ccc(Br)o3)C(C)C)n2)c1,i,i,i,i,-10,.,.,.,.
Cc1ccc(C(=O)c2cc([N+](=O)[O-])ccc2N2CC(C)OC(C)C2)cc1 (configuration not stated),i,i,i,i,-3,-0.49,.,.,.
O=C(N/N=C/c1cc(Cl)ccc1O)c1ccccc1Br,i,i,i,i,-2,-0.99,.,.,.
Cc1nc(SCC(=O)N2CCN(c3ccccn3)CC2)c(C#N)c(C)c1C,.,i,.,.,.,.,.,.,.
COc1ccc(C2=NN(C(=O)c3cccc([N+](=O)[O-])c3)C(c3cccc([N+](=O)[O-])c3)C2)cc1 (configuration not stated),i,i,i,-13*,-9,.,64%*,i,35%*
COc1ccc(NC(=O)CN2C(=O)NC(c3ccccc3)(c3ccccc3)C2=O)cc1OC,i,i,i,-16*,-2,.,i,i,i

# Source: PubChem BioAssay (several laboratories)
